Laboratory results as given in ChEMBL document CHEMBL1125744, “Preparation, characterization, and anticancer activity of a series of cis-PtCl2 complexes linked to anthraquinone intercalators” (1991).
pEC50: −log10 of the molar value.

How the values were obtained:
Type in all cases: functional
P388 [1] = experiment: In vitro inhibition of P388 murine leukemia cell (S/ADR) growth; conditions: Mus musculus; for pEC50: read-out: ED50 (the source's name)
Outline: (§1)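 P388 murine leukemia cells (S/ADR) or multidrug-resistant P388/ADR subline (R/ADR), kept exponential in suspension in RPMI 1640 + 10% heat-inactivated FCS, 10 μM 2-mercaptoethanol, penicillin/streptomycin; seeded 10⁵ cells/mL, exposed to graded concentrations for 4 days. Density counted daily by Coulter counter; growth rate from linear regression of log density vs time, expressed as % of control; ED50 read from dose-effect curves.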

P388 [2] = experiment: In vitro inhibition of P388 murine leukemia cell (R/ADR) growth; conditions: Mus musculus; for pEC50: read-out: ED50 (the source's name); outline: as §1
Mus musculus = species on record: Mus musculus; experiment: Lethal dose against DBA/2 mice was determined.
[3] = T/C ratio of the compound
[4] = T/C ratio with the optimal dose mg/Kg in parenthesis.

Row | pEC50 (P388 [1]) | pEC50 (P388 [2]) | Compound | ED50 (P388 [1]) [µM] | ED50 (P388 [2]) [µM] | also measured
1 | 4.70 | < 5.00 | O=C1c2ccccc2C(=O)c2c(NCCCNCCNCCO)cccc21 |  |  | 
2 | 6.70 | < 4.22 | NCCNCCOCCOc1cccc2c1C(=O)c1ccccc1C2=O |  |  | 
3 | 5.00 | < 5.00 | NCCCOc1cccc2c1C(=O)c1ccccc1C2=O |  |  | 
4 | 4.22 | 4.70 | NCCCCCCCCCCCCNc1cccc2c1C(=O)c1ccccc1C2=O |  |  | 
5 | 5.35 | 5.10 | NCCNCCCNc1cccc2c1C(=O)c1ccccc1C2=O |  |  | 
6 | 4.70 | 4.35 | NCCCNc1cccc2c1C(=O)c1ccccc1C2=O |  |  | 
7 | 5.22 | 4.22 | NCCNCCCOc1cccc2c1C(=O)c1ccccc1C2=O |  |  | 
8 | 5.35 | 5.10 | NCCNCCNc1cccc2c1C(=O)c1ccccc1C2=O |  |  | 
9 |  |  | CISPLATIN | 0.19 | 1.4 | LD50 (Mus musculus): 6.6 mg/kg; T/C [3]: 134
10 |  |  | Pt(en)Cl2 | 6 | 20 | 
11 |  |  | [[2-[[2-(Anthraquinon-1-ylamino)ethyl]amino]ethyl]-amine-N,N']dichloroplatinum | 0.2 | > 60 | LD50 (Mus musculus): > 28 mg/kg; T/C [4]: 126
12 |  |  | [[2-[[2-(Anthraquinon-1-ylamino)ethyl]amino]ethyl]-amine-N,N']diiodoplatinum | 4.5 | 12 | 
13 |  |  | [[2-[[3-(Anthraquinon-1-ylamino)propyl]amino]ethyl](2-hydroxyethyl)-amine-N,N']dichloroplatinum | > 30 | > 60 | 
14 |  |  | [[2-[[3-(Anthraquinon-1-ylamino)propyl]amino]ethyl]-amine-N,N']dichloroplatinum | 0.45 | > 60 | LD50 (Mus musculus): > 28 mg/kg; T/C [4]: 130
15 |  |  | [[2-[[3-(Anthraquinon-1-yloxy)propyl]amino]ethyl]-amine-N,N']dichloroplatinum | 0.45 | 12 | LD50 (Mus musculus): > 28 mg/kg; T/C [4]: 120
16 |  |  | [[2-[[6-(Anthraquinon-1-ylamino)hexyl]amino]ethyl]-amine-N,N']dichloroplatinum | 45 | > 60 | 
17 |  |  | cis-Bis[[3-(anthraquinon-1-ylamino)butyl]amide]dichloroplatinum | 8 | > 60 | 
18 |  |  | cis-Bis[[3-(anthraquinon-1-ylamino)butyl]amide]diiodoplatinum | 40 | > 60 | 
19 |  |  | cis-Bis[[3-(anthraquinon-1-ylamino)dodecyl]amide]dichloroplatinum | 60 | > 60 | 
20 |  |  | cis-Bis[[3-(anthraquinon-1-ylamino)dodecyl]amide]diiodoplatinum | 60 | > 60 | 
21 |  |  | cis-Bis[[3-(anthraquinon-1-ylamino)hexyl]amide]dichloroplatinum | > 60 | > 60 | 
22 |  |  | cis-Bis[[3-(anthraquinon-1-ylamino)hexyl]amide]diiodoplatinum | > 60 | > 60 | 
23 |  |  | cis-Bis[[3-(anthraquinon-1-ylamino)propyl]amide]diiodoplatinum | 40 | > 60 | 
24 |  |  | cis-Bis[[3-(anthraquinon-1-yloxy)propyl]amide]dichloroplatinum | > 10 | > 10 | 
25 |  |  | cis-Bis[[3-(anthraquinon-1-yloxy)propyl]amide]diiodoplatinum | > 10 | > 10 | 

Row | Compound | pEC50 (P388 [1]) | pEC50 (P388 [2]) | ED50 (P388 [1]) [µM] | ED50 (P388 [2]) [µM] | also measured
26 | NCCNCCCCCCNc1cccc2c1C(=O)c1ccccc1C2=O | 5.35 | 5.10 |  |  | LD50 (Mus musculus): 200 mg/kg
27 | NCCCCNc1cccc2c1C(=O)c1ccccc1C2=O | 4.40 | 4.30 |  |  | LD50 (Mus musculus): 200 mg/kg
28 | NCCCCCCNc1cccc2c1C(=O)c1ccccc1C2=O | 4.35 | 4.35 |  |  | LD50 (Mus musculus): 133 mg/kg
